Source: ChEMBL document CHEMBL4190391 (J Med Chem, 2018)

What was measured:
[1] = tested on: Human immunodeficiency virus 1; test: Antiviral activity against wild type HIV1 NL4-3 infected in human MT4 cells assessed as reduction in p24 Gag protein production after 7 days by chemiluminescent enzyme immunoassay; assay type: functional, organism-based; details: Human immunodeficiency virus 1, NL4-3, MT4, 168 h
[2] = tested on: Human immunodeficiency virus 1; test: Resistance index, ratio of EC50 for antiviral activity against ATV resistant HIV1 harboring protease L23I/E34Q/K43I/M46I/I50L/G51A/L63P/A71V/V82A/T91A mutant infected in human MT4 cells to EC50 for antiviral activity against wild type HIV1 NL4-3 infected in human MT4 cells; assay type: functional
[3] = tested on: Human immunodeficiency virus 1; test: Resistance index, ratio of EC50 for antiviral activity against APV resistant HIV1 harboring protease L10F/M46I/I50V/I85V mutant infected in human MT4 cells to EC50 for antiviral activity against wild type HIV1 NL4-3 infected in human MT4 cells; assay type: functional
[4] = tested on: Human immunodeficiency virus 1; test: Antiviral activity against ATV resistant HIV1 harboring protease L23I/E34Q/K43I/M46I/I50L/G51A/L63P/A71V/V82A/T91A mutant infected in human MT4 cells assessed as reduction in p24 Gag protein production after 7 days by chemiluminescent enzyme immunoassay; assay type: functional, organism-based; details: Human immunodeficiency virus 1, MT4, 168 h
How it was run: (§1)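 Variants had been selected by passaging HIV-1 NL4-3 in MT-4 cells under increasing PI concentrations (up to 5 μM). Assays were run in duplicate; values are means (± S.D.) of two independent experiments.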

[5] = tested on: Human immunodeficiency virus 1; test: Antiviral activity against LPV resistant HIV1 harboring protease L10F/[…]I54V/V82A mutant infected in human MT4 cells assessed as reduction in p24 Gag protein production after 7 days by chemiluminescent enzyme immunoassay; assay type: functional, organism-based; details: Human immunodeficiency virus 1, MT4, 168 h; how it was run: as §1
[6] = tested on: Human immunodeficiency virus 1; test: Resistance index, ratio of EC50 for antiviral activity against LPV resistant HIV1 harboring protease L10F/[…]I54V/V82A mutant infected in human MT4 cells to EC50 for antiviral activity against wild type HIV1 NL4-3 infected in human MT4 cells; assay type: functional
[7] = tested on: Human immunodeficiency virus 1; test: Antiviral activity against APV resistant HIV1 harboring protease L10F/M46I/I50V/I85V mutant infected in human MT4 cells assessed as reduction in p24 Gag protein production after 7 days by chemiluminescent enzyme immunoassay; assay type: functional, organism-based; details: Human immunodeficiency virus 1, MT4, 168 h; how it was run: as §1
[8] = tested on: Human immunodeficiency virus 1; test: Antiviral activity against HIV-1 LAI infected in human MT2 cells; assay type: functional, organism-based; details: Human immunodeficiency virus 1, LAI
Protease = Protease (Human immunodeficiency virus 1, UniProt Q9YQ12); test: Inhibition of wild type HIV-1 NL4-3 protease expressed in Escherichia coli Rosetta (DE3)pLysS using Ac-Thr-Ile-Nle-Nle-Gln-Arg-NH2 as substrate by fluorescence assay
Protease, sequence (Q9YQ12 whole entry): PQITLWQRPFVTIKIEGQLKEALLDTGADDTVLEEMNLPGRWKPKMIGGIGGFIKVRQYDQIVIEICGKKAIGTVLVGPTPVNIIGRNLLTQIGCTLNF

Structure (SMILES) | EC50 [1] | Ratio EC50 [2] | Ratio EC50 [3] | EC50 [4] | EC50 [5] | Ratio EC50 [6] | EC50 [7] | IC50 [8] | Ki (Protease)
CC(C)CN(C[C@@H](O)[C@H](Cc1ccccc1)NC(=O)O[C@H]1CCOC1)S(=O)(=O)c1ccc(N)cc1 | 87 nM | 11 | >11 | > 1000 nM | 190 nM | 2 | > 1000 nM | – | –
CC(C)CN(C[C@@H](O)[C@H](Cc1ccccc1)NC(=O)O[C@H]1CO[C@H]2OCC[C@H]21)S(=O)(=O)c1ccc(N)cc1 | – | – | – | 24 nM | – | – | – | – | –
COc1ccc(S(=O)(=O)N(CC(C)C)C[C@@H](O)[C@H](Cc2ccccc2)NC(=O)O[C@H]2C[C@H]3CO[C@H]4OCC[C@@H]2[C@@H]34)cc1 | – | – | – | – | – | – | – | 31 nM | 0.045 nM
COc1ccc(S(=O)(=O)N(CC(C)C)C[C@@H](O)[C@H](Cc2ccccc2)NC(=O)O[C@@H]2C[C@@H]3CO[C@@H]4CCC[C@H]2[C@H]34)cc1 | – | – | – | – | – | – | – | > 1000 nM | 4.55 nM
CC(C)CN(C[C@@H](O)[C@H](Cc1cc(F)cc(F)c1)NC(=O)O[C@H]1CC2CO[C@H]3OCC[C@@H]1[C@@H]23)S(=O)(=O)c1ccc2nc(NC3CC3)sc2c1 (stereo partly specified) | 2 nM | 1 | 0.3 | 1.5 nM | 2 nM | 2 | 0.32 nM | 0.023 nM | 0.012 nM
COc1ccc(S(=O)(=O)N(CC(C)C)C[C@@H](O)[C@H](Cc2ccccc2)NC(=O)O[C@H]2C[C@@H]3CO[C@@H]4OC[C@H]2[C@H]34)cc1 | – | – | – | – | – | – | – | 21 nM | 0.05 nM
CC(C)CN(C[C@@H](O)[C@H](Cc1ccccc1)NC(=O)O[C@H]1CC2CO[C@H]3OCC[C@@H]1[C@@H]23)S(=O)(=O)c1ccc2nc(NC3CC3)sc2c1 (stereo partly specified) | – | – | – | – | – | – | – | 1.4 nM | 0.01 nM
COc1ccc(S(=O)(=O)N(CC(C)C)C[C@@H](O)[C@H](Cc2ccccc2)NC(=O)O[C@H]2C[C@H]3CCO[C@H]4OC[C@@H]2[C@@H]34)cc1 | – | – | – | – | – | – | – | 29 nM | 0.005 nM
CC(C)CN(C[C@@H](O)[C@H](Cc1cc(F)cc(F)c1)NC(=O)O[C@@H]1C[C@@H]2CO[C@@H]3OCC[C@H]1[C@H]23)S(=O)(=O)c1ccc2nc(NC3CC3)sc2c1 | 1.2 nM | 0.3 | 0.2 | 0.6 nM | 2 nM | 1 | 0.3 nM | 0.027 nM | 0.002 nM
COC[C@@H]1C[C@@H]2[C@H]3[C@H](CO[C@H]3O1)C[C@@H]2OC(=O)N[C@@H](Cc1ccccc1)[C@H](O)CN(CC(C)C)S(=O)(=O)c1ccc(OC)cc1 | – | – | – | – | – | – | – | 248 nM | 0.09 nM
COc1ccc(S(=O)(=O)N(CC(C)C)C[C@@H](O)[C@H](Cc2ccccc2)NC(=O)O[C@H]2C[C@H]3CO[C@H]4CCC[C@@H]2[C@@H]34)cc1 | – | – | – | – | – | – | – | > 1000 nM | 0.45 nM
COc1ccc(S(=O)(=O)N(CC(C)C)C[C@@H](O)[C@H](Cc2ccccc2)NC(=O)O[C@H]2C[C@H]3CO[C@H]4O[C@H](C)C[C@@H]2[C@@H]34)cc1 | – | – | – | – | – | – | – | 130 nM | 0.05 nM
COc1ccc(S(=O)(=O)N(CC(C)C)C[C@@H](O)[C@H](Cc2ccccc2)NC(=O)O[C@@H]2C[C@@H]3CO[C@@H]4OCC[C@H]2[C@H]34)cc1 | – | – | – | – | – | – | – | 9 nM | 0.008 nM
CC(C)CN(C[C@@H](O)[C@H](Cc1ccccc1)NC(=O)O[C@@H]1C[C@@H]2CO[C@@H]3OCC[C@H]1[C@H]23)S(=O)(=O)c1ccc2nc(NC3CC3)sc2c1 | – | – | – | – | – | – | – | 0.9 nM | 0.5 nM
COC(=O)N[C@H](C(=O)N[C@@H](Cc1ccccc1)[C@@H](O)CN(Cc1ccc(-c2ccccn2)cc1)NC(=O)[C@@H](NC(=O)OC)C(C)(C)C)C(C)(C)C [ATAZANAVIR] | 3.3 nM | >303 | 21 | > 1000 nM | 29 nM | 9 | 70 nM | – | –
Cc1cccc(C)c1OCC(=O)N[C@@H](Cc1ccccc1)[C@@H](O)C[C@H](Cc1ccccc1)NC(=O)[C@H](C(C)C)N1CCCNC1=O [LOPINAVIR] | – | – | – | > 1000 nM | > 1000 nM | – | 390 nM | – | –
